Experimental data as given in ChEMBL document CHEMBL4017491, “Phthalazino[1,2-b]quinazolinones as p53 Activators: Cell Cycle Arrest, Apoptotic Response and Bak-Bcl-xl Complex Reorganization in Bladder Cancer Cells” (J Med Chem, 2017).
Calls of active or inactive are those of the source. No cut-off for these calls is given here.

Tests used:
[1] = tested on: T-24; assay: Effect on p53 expression in human T24 cells up to 10 uM after 24 hrs by Western blot analysis; assay type: functional, cell-based
In short: (§1)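 T24 cells (3 × 10^5 per well) grown to 85–95% confluence, then exposed 24 h to 0–10 μM. Whole-cell extracts run on SDS-PAGE and blotted to nitrocellulose. Probed with the indicated antibodies and AP-linked anti-rabbit IgG, with ECL detection. Blots stripped and reprobed for β-actin as loading control.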

[2] = tested on: T-24; assay: Effect on Bcl-Xl expression in human T24 cells up to 10 uM after 24 hrs by Western blot analysis; assay type: functional, cell-based
In short: (§2)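 T24 cells, 3 × 10^5 per well, grown to 85−95% confluence, then exposed to 0−10 μM for 24 h. Whole-cell extracts in sample buffer run on SDS-polyacrylamide gels and transferred to nitrocellulose. Blots probed with primary antibodies and AP-linked anti-rabbit IgG, detected by ECL. Blots stripped and reprobed for β-actin as loading control.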

[3] = tested on: T-24; assay: Effect on cell cycle distribution in human T24 cells assessed as late apoptotic cells at 10 uM after 1 hr by Annexin V-FITC/propidium iodide staining based FACS analysis relative to control; assay type: functional
[4] = tested on: T-24; assay: Cell cycle arrest in human T24 cells assessed as effect on cyclin D expression up to 10 uM after 24 hrs by Western blot analysis; assay type: functional, cell-based; in short: as §2
[5] = tested on: T-24; assay: Induction of apoptosis in human T24 cells assessed as necrotic cells at 5 uM by Annexin V-FITC/propidium iodide based flow cytometric analysis (reference value: 8.53%); assay type: functional
[6] = tested on: T-24; assay: Effect on cell cycle distribution in human T24 cells assessed as late apoptotic cells at 1 uM after 1 hr by Annexin V-FITC/propidium iodide staining based FACS analysis relative to control; assay type: functional
[7] = tested on: J82; assay: Cell cycle arrest in human J82 cells assessed as accumulation at G1 phase at 5 uM after 48 hrs by propidium iodide staining based FACS analysis (reference value: 42.29 %); assay type: functional
In short: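 Cells treated with 1−10 μM for 48 h, trypsinized, and fixed in 70% ethanol. Stained with 50 μg/mL propidium iodide and phase distribution analyzed by flow cytometry. Mean ± SD from three independent measurements.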

[8] = tested on: HepG2; assay: Antiproliferative activity against human HepG2 cells by MTT assay; assay type: functional, cell-based
In short: (§3)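 Cell lines cultured in RPMI 1640 with 10% FBS. Viability read by MTT (5 mg/mL, 4 h at 37 °C), with formazan dissolved in DMSO and absorbance taken at 490 nm. Viability (%) = A490 treated / A490 control × 100. IC50 taken from dose-response curves, from three independent experiments each run in triplicate.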

[9] = tested on: Mus musculus; assay: Toxicity in BALB/C nude mouse xenografted with human HepG2 cells assessed as effect on food consumption at 6 to 12 mg/kg, ip administered every 2 days for 16 days; assay type: organism-based; settings: in vivo
In short: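 Male BALB/C nude mice with HepG2 flank xenografts, n = 6/group. Given ip 6 or 12 mg/kg every 2 days in 5% DMSO/saline; vehicle and HCPT 6 mg/kg as controls. Clinical signs, food intake and body weight monitored; tumour size and weight measured three times weekly.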

[10] = tested on: T-24; assay: Induction of apoptosis in human T24 cells assessed as live cells at 5 uM by Annexin V-FITC/propidium iodide based flow cytometric analysis (reference value: 89.5%); assay type: functional
[11] = tested on: Escherichia coli; assay: Induction of conformational change in Escherichia coli pBR322 DNA at 1 to 10 uM after 1 hr by DNA relaxation assay
In short: (§4)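 Plasmid pBR322 incubated 1 h with 1–10 μM in 5 mM Tris-HCl, 50 mM NaCl, pH 7.2. Samples run on 1.5% agarose and stained with 0.5 μg/mL ethidium bromide. Lane controls: 1% DMSO (negative) and ethidium bromide (positive).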

[12] = tested on: T-24; assay: Antiproliferative activity against human T24 cells harboring scRNA after 48 hrs by MTT assay; assay type: functional, cell-based
In short: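 T24 cells pre-exposed to p53-siRNA or scrambled RNA for 24 h, then treated with a concentration series for 48 h. Proliferation measured by MTT read at 490 nm, expressed as % of control absorbance.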

[13] = tested on: Escherichia coli; assay: Induction of DNA damage in Escherichia coli pBR322 DNA assessed as effect on mobility rate at 1 to 10 uM after 1 hr by DNA relaxation assay; in short: as §4
[14] = tested on: Mus musculus; assay: Effect on p53 expression in BALB/C nude mouse xenografted with human T24 cells at 6 to 12 mg/kg, ip administered every 2 days for 16 days by immunoblot analysis
[15] = tested on: Mus musculus; assay: Down regulation of Bak expression in BALB/C nude mouse xenografted with human T24 cells at 6 to 12 mg/kg, ip administered every 2 days for 16 days by immunoblot analysis
[16] = tested on: T-24; assay: Effect on cell cycle distribution in human T24 cells assessed as early apoptotic cells at 10 uM after 1 hr by Annexin V-FITC/propidium iodide staining based FACS analysis relative to control; assay type: functional
[17] = target: Cellular tumor antigen p53 (Homo sapiens) (UniProt P04637); assay: Activation of p53 in human T24 cells assessed as p53 phosphorylation after 24 hrs by Western blot analysis; assay type: cell-based; in short: as §2
[18] = tested on: T-24; assay: Effect on light absorption in human T24 cells up to 10 uM after 1 hr at 490 nanometer; assay type: functional, cell-based
In short: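 T24 cells treated at 1−10 μM for 1 h, then absorbance read at 490 nm to check for interference with the MTT read-out.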

[19] = tested on: T-24; assay: Effect on p53 protein expression in human T24 cells up to 10 uM after 24 hrs by Western blot analysis; assay type: functional, cell-based; in short: as §1
[20] = target: Cellular tumor antigen p53 (Homo sapiens) (UniProt P04637); assay: Activation of p53 in human T24 cells assessed as increase in cyclinE-CDK2 complex formation up to 10 uM after 24 hrs by Western blot analysis; assay type: cell-based; in short: as §2
[21] = target: Cellular tumor antigen p53 (Homo sapiens) (UniProt P04637); assay: Induction of phospho-p53 accumulation in human T24 cells assessed as activation of bak at 1 to 10 uM after 48 hrs by Hoechst 33258 staining based fluorescence confocal microscopic analysis; assay type: cell-based
In short: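 T24 cells treated for 48 h, fixed in 4% paraformaldehyde. Immunostained with antibody to active (N-terminal) Bak and a Cy3-conjugated secondary antibody. Imaged by confocal microscopy at 400×.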

[22] = tested on: T-24; assay: Induction of apoptosis in human T24 cells assessed as early apoptotic cells at 10 uM by Annexin V-FITC/propidium iodide based flow cytometric analysis (reference value: 1.79%); assay type: functional
[23] = tested on: T-24; assay: Effect on cell cycle distribution in human T24 cells assessed as early apoptotic cells at 5 uM after 1 hr by Annexin V-FITC/propidium iodide staining based FACS analysis relative to control; assay type: functional
[24] = tested on: T-24; assay: Effect on cell cycle distribution in human T24 cells assessed as live cells at 1 uM after 1 hr by Annexin V-FITC/propidium iodide staining based FACS analysis (reference value: 98.3%); assay type: functional
[25] = tested on: HeLa; assay: Antiproliferative activity against human HeLa cells by MTT assay; assay type: functional, cell-based; in short: as §3
[26] = tested on: T-24; assay: Induction of apoptosis in human T24 cells assessed as activation of caspase-3 at 5 uM by FITC-DEVD-FMK based flow cytometric analysis (reference value: 2.8%)

Sequence of Cellular tumor antigen p53 (Homo sapiens) (P04637 whole entry, looked up): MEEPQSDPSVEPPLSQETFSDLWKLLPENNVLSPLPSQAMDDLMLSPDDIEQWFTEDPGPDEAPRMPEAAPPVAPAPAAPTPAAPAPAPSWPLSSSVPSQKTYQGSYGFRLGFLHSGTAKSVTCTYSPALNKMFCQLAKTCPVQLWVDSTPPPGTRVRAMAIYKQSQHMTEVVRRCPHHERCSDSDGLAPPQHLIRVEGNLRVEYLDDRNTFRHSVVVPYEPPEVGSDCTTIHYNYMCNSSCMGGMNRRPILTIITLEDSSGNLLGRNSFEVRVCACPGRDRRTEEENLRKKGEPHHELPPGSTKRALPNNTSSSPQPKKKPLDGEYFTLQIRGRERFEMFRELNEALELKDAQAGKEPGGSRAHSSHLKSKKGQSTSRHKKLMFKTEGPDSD

CN(C)CCNc1nn2c(=O)c3cc(Br)ccc3nc2c2ccccc12 was tested, and the Activity [1] was “inactive”, the Activity [2] was “inactive” and the Activity [3] was 0%. For the same compound, the Activity [4] was “inactive”, the Activity [5] was 0.661% and the Activity [6] was 0%. The Activity [7] was 17.78%, the IC50 [8] was 3.8 µM and the Activity [9] was “Non-Toxic”. The Activity [10] was 62.8%, the Activity [11] was “inactive” and the Activity [12] was “Dose-dependent effect”. For the same compound, the Activity [13] was “inactive”, the Activity [14] was “inactive” and the Activity [15] was “Active”. The Activity [16] was 0%, the Activity [17] was “Dose-dependent effect” and the Activity [18] was “inactive”. The Activity [19] was “inactive”, the Activity [20] was “Active” and the Activity [21] was “Active”. The Activity [22] was 29.4%, the Activity [23] was 0% and the Activity [24] was 93.5%. It also gave an IC50 [25] of 6.1 µM and an Activity [26] of 17.6%.
